A selection: hits, their analogues and other compounds. The true share with any hit is near 2.6%.
SENP8 block-1 = SENP8 protease inhibition | Q96LD8 | purified SENP8, Z-RLRGG-aminoluciferin cleavage, luminescence | inhibition, % at 10 µM | actives 1.2% (n = 330,000) | AID 2540; in the data active = inhibition above about 50%
Target sequence (Q96LD8 whole entry, looked up): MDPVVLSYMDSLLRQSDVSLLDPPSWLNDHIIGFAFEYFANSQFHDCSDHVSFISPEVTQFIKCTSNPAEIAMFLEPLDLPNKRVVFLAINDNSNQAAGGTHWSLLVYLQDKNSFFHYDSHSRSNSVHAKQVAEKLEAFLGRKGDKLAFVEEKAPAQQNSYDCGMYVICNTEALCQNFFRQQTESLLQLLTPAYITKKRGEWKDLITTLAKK
SENP1 inh = blocks the human SENP1 SUMO protease catalytic domain | Q9P0U3 | actives 0.21% (n = 360,000) | inhibition, % at 10 µM | recombinant SENP1 catalytic domain, CyPet-SUMO1-YPet FRET cleavage | AID 624204;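 active = inhibition at least 30% at 10 µM, raw YFP signal under a set limit, fluorescence ratio 0.5 to 1.5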;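 also: 0% = enzyme with DMSO and 100% = no enzyme wells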
Target sequence (Q9P0U3 419-644 limits assumed): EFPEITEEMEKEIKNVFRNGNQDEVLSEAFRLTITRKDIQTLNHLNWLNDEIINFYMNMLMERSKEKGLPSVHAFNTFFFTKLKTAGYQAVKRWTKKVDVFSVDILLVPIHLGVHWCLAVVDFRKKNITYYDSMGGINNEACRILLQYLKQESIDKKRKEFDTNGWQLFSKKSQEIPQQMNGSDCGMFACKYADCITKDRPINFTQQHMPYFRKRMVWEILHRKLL
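System: Recombinant human SENP1 catalytic domain, His6-tagged | Incubation: Enzyme reaction for 50 min at room temperature, dark | Medium: Tris pH 8 with BME, BSA, NP40 and catalase | Also added: 25 nM SUMO1 FRET substrate | Compound: 10 µM single point, 0.5% DMSO | Measured by: FRET fluorescence in CFP and YFP emission channels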
Platelet DG rel = platelet dense granule release activity; human platelet-rich plasma, SFLLRN dense granule ATP release, luminescence; inhibition, %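 (compounds screened at 7.5 µM in platelet-rich plasma)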; actives 0.22% (n = 300,000);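 active = mean replicate score, as percent of positive control, at or above 50; inconclusive = mean below 50 but at least one replicate at or above 50; inactive = mean and every replicate below 50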
SENP8 block-2 = blocks human SENP8 cleavage of Nedd8 substrate. recombinant SENP8, Nedd8 substrate fluorescence. inhibition, % at 20 µM. actives 0.64% (n = 360,000). AID 602440; in the data active = inhibition mostly above about 40%, no sharp cut-off; inactive = mostly below about 27%
SENP6 inh = SENP6 protease inhibition. Q9GZR1. Recombinant SENP6 catalytic domain, aminoluciferin luminescence. inhibition, % at 10 µM. actives 1.8% (n = 330,000). AID 2599;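 active = inhibition above about 50% at the single tested dose, limit read from the data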;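 also: plate controls were DMSO wells with enzyme for no effect and DMSO wells lacking enzyme for full effect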
SENP7 inh = blocks the human protease SENP7; recombinant SENP7, Z-RLRGG-aminoluciferin luminescence, 40 min; inhibition, % at 5 µM; Q9BQF6; actives 1.5% (n = 330,000); AID 434973;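 active = inhibition above about 50% at the single test dose, limit read from the data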;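 also: plate controls were DMSO with enzyme for no effect and no enzyme buffer wells for full effect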
SENP8 confirm = confirmation of human SENP8 protease inhibitors; shares compounds with SENP7 inh; actives 40% (n = 6,200); AID 488912; Recombinant SENP8, Z-RLRGG-aminoluciferin luminescence, 60 min; inhibition, % at 12.5 µM;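 active = mean inhibition across replicates above about 50%, limit read from the data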
SENP6 conf = confirmation of human SENP6 protease inhibitors | shares compounds with SENP7 inh | recombinant SENP6, Z-RLRGG-aminoluciferin luminescence | inhibition, % at 12.5 µM | actives 58% (n = 6,200) | AID 488915
SENP7 conf = human SENP7 inhibition, confirmed. shares compounds with SENP7 inh. recombinant SENP7, Z-RLRGG-aminoluciferin luminescence, 40 min. inhibition, % at 12.5 µM. actives 69% (n = 6,200). AID 488917
Casp3 select = inhibits human caspase-3 in SENP selectivity test. shares compounds with SENP7 inh. purified caspase-3, Z-DEVD-aminoluciferin luminescence, 60 min. inhibition, % at 12.5 µM. actives 60% (n = 6,200);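 active = mean inhibition above about 50%, limit read from the data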;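 also: plate controls were enzyme with DMSO for no effect and wells without caspase-3 for full effect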
Target sequence (P42574 28-227 limits assumed): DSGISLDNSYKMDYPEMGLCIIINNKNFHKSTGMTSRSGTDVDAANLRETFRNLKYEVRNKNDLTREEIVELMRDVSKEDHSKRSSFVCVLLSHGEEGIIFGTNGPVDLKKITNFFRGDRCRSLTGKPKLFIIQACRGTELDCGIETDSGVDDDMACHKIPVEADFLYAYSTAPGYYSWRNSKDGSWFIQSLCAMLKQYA
SENP luc ctr = counter-screen for SENP inhibitors: luminescence interference; shares compounds with SENP7 inh; Pre-incubated SENP8/Z-RLRGG-aminoluciferin, luciferase luminescence interference; inhibition, % at 12.5 µM; actives 39% (n = 6,200); AID 488919;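 active = mean inhibition above about 50% when retested at one dose, limit read from the data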;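 also: plate controls were DMSO wells with completed reaction for no effect and substrate without enzyme for full effect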
Numbers without * were called inactive; i = inactive; u = inconclusive; x = not tested or not shown.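 The calls were made as follows, unless noted: active = mean inhibition above about 50% in the one-dose retest (limit read from the data); inactive = the rest.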

SMILES	SENP8 block-1	SENP1 inh	Platelet DG rel	SENP8 block-2	SENP6 inh	SENP7 inh	SENP8 confirm	SENP6 conf	SENP7 conf	Casp3 select	SENP luc ctr
CC(=O)Nc1ccc(NC(=O)C(C)OC(=O)CC23CC4CC(CC(Br)(C4)C2)C3)cc1 (stereo not given)	7	0	x	2	-4	6	x	x	x	x	x
COc1ccc(CN2CCN(C(=O)c3ccc(S(=O)(=O)NCc4ccco4)cc3)CC2)cc1	-12	2	x	5	-19	9	x	x	x	x	x
O=C(Nc1ccc(N2CCCC2)cc1)c1ccc2ccccc2c1	12	2	0	-7	8	1	x	x	x	x	x
Cc1ccccc1S(=O)(=O)NC(=NCc1ccc(F)cc1)c1ccccc1	-6	1	x	5	-6	-3	x	x	x	x	x
O=C(Oc1ccc(OC(=O)N2CCOCC2)cc1)c1ccccc1	26	3	-3	22	38	56*	-20	19	72*	47	-2
O=C(c1ccc(Cl)c(S(=O)(=O)N2CCCCC2)c1)N1CCCC(C(F)(F)F)C1 (stereo not given)	-9	1	x	15	2	2	x	x	x	x	x
O=C1Cc2cc([N+](=O)[O-])ccc2N1c1c(Cl)cccc1Cl	-1	1	-4	14	2	-8	x	x	x	x	x
CCc1nc2ccc(C(=O)N3CCN(S(=O)(=O)CC)CC3)cn2c1N(CC)CCN(C)C	x	-45	x	2	x	x	x	x	x	x	x
c1ccc(-c2ccc(-c3nc(-c4ccncc4)no3)cc2)cc1	83*	-1	23	-9	91*	23	42	37	27	72*	6
O=[N+]([O-])c1cccnc1NCCc1ccccc1	81*	0	9	10	95*	88*	41	69*	88*	72*	17
Cn1c(=O)c(/C=C/c2ccc(F)cc2)nc2ccccc21	x	-35	-18	-446	x	x	x	x	x	x	x
O=C(NC(=S)Nc1ccc([N+](=O)[O-])cc1O)C1CCCCC1	-8	4	-26	25	-7	0	x	x	x	x	x
Cn1cccc1C(=O)OCc1csc(-c2ccccc2)n1	94*	-4	0	-8	88*	100*	-6	98*	102*	93*	89*
COc1ccc(/C=N\Nc2ccccc2[N+](=O)[O-])c(C(=O)O)c1OC	0	5	0	32	-4	7	x	x	x	x	x
COc1cccc(OCc2nc3c4cnn(-c5ccccc5)c4ncn3n2)c1	6	2	-7	-96	-22	73*	-8	1	12	21	4
Cc1c(C(=O)C(=O)NCC2CCCO2)c2ccccc2n1C (stereo not given)	6	1	0	15	12	6	x	x	x	x	x
O=C(CCCN1C(=O)/C(=C/c2ccccc2Cl)SC1=S)Nc1cccnc1	47	3	-2	18	36	51*	0	48	14	24	6
Nc1[nH]n(-c2ccccc2)c(=O)c1N=Nc1ccc2c(c1)OCCO2	84*	1	-7	36	73*	93*	43	94*	99*	83*	36
O=c1[nH]c(/C=C/c2ccc(Br)cc2)nc2ccccc12	31	3	6	-242	22	89*	18	21	15	21	-2
CC(C)(C)C(=O)Nc1cccc(C(=O)c2cccc(NC(=O)C(C)(C)C)c2)c1	-12	0	4	24	-6	11	x	x	x	x	x
O=C(Nc1ncccc1O)c1cc2ccccc2o1	31	-20	27	-31	67*	68*	63*	63*	85*	87*	68*
Nc1ccc(-c2nc3ccc([N+](=O)[O-])cc3[nH]2)cc1	30	49*	9	37	50*	42	41	38	73*	47	39
Cc1cc(C(=O)NCc2ccco2)c2ccccc2n1	0	0	-7	4	-2	-12	x	x	x	x	x
Oc1cccc(-c2nc3ccccc3s2)c1	92*	-1	13	-142	96*	95*	-23	95*	102*	87*	95*
CSc1cccc(NC(=O)COC(=O)c2ccccn2)c1	6	-4	x	-7	-19	11	x	x	x	x	x
SMILES	SENP8 block-1	SENP1 inh	Platelet DG rel	SENP8 block-2	SENP6 inh	SENP7 inh	SENP8 confirm	SENP6 conf	SENP7 conf	Casp3 select	SENP luc ctr
CN1CCc2cc3c(c4c2[C@H]1[C@H](O)c1ccccc1-4)OCO3	16	-32	4	-15	59*	43	33	78*	64*	70*	9
N/C(=N\OC(=O)c1ccco1)c1ccc(Cl)cc1	79*	2	-4	5	94*	88*	23	12	30	38	30
Cn1cccc1C(=O)NCCc1ccccc1	36	0	13	11	67*	57*	43	44	80*	83*	59*
COc1ccc(C2NN=C(c3ccc(C)cc3)S2)cc1OC (stereo not given)	92*	2	19	-394	93*	94*	10	22	26	26	11
O=C(Nc1ccc2ccccc2n1)C1CCCCC1	48	1	0	14	60*	74*	61*	58*	88*	74*	68*
O=C(Nc1nnc(-c2ccco2)s1)C1CC1	-1	1	2	-40	0	5	x	x	x	x	x
CCN(CC)C(=O)CSc1ncnc2c(-c3cccs3)nsc12	21	-25	x	i	57*	35	15	8	7	8	-4
CC1CCN(C2=C(NS(=O)(=O)c3ccc(Br)cc3)C(=O)c3ccccc3C2=O)CC1	29	-1	-2	26	55*	27	9	14	-2	15	0
Clc1ccc(-c2nnc(N3CCCC3)nn2)cc1	2	3	1	13	68*	-5	38	41	58*	55*	10
Cn1c(=O)[nH]c2nc[nH]c2c1=O	-4	-3	0	13	9	4	x	x	x	x	x
Nc1ccc2nc(-c3ccc(N)c(Cl)c3)[nH]c2c1	35	-9	20	-449	60*	34	62*	59*	81*	78*	63*
N#C/C(=C\c1cccc(O)c1)C(=O)Nc1ccc2c(c1)OCCO2	4	0	15	28	37	11	x	x	x	x	x

Source: PubChem BioAssay
